# Laboratory results published in ChEMBL document CHEMBL4177546, “Development of a Selective Inhibitor of Protein Arginine Deiminase 2” (J Med Chem, 2017).
# Legend:
# Homo sapiens [1] = species on record: Homo sapiens; experiment: Selectivity ratio of Kinact/Ki for recombinant human PAD2 expressed in Escherichia coli BL21(DE3)pLysS cells to Kinact/Ki for recombinant full length N-terminal GST-tagged human PAD4 expressed in Escherichia coli Rosetta cells
# Outline: (§1)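 Enzyme at 2.0 μM (PAD1, PAD2, PAD4) or 5.0 μM (PAD3) incubated at 37 °C with various inhibitor concentrations in 50 mM HEPES, 10 mM CaCl₂, 2 mM DTT, pH 7.6. Timed aliquots moved into substrate mix: 10 mM BAEE, or 10 mM BAA for PAD3. […] Selectivity ratios taken from these values.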
# Homo sapiens [2] = species on record: Homo sapiens; experiment: Selectivity ratio of Kinact/Ki for recombinant His6-tagged PAD3 (unknown origin) to Kinact/Ki for recombinant full length N-terminal GST-tagged human PAD4 expressed in Escherichia coli Rosetta cells; outline: as §1
# Homo sapiens [3] = species on record: Homo sapiens; experiment: Selectivity ratio of Kinact/Ki for recombinant His6-tagged PAD1 (unknown origin) to Kinact/Ki for recombinant full length N-terminal GST-tagged human PAD4 expressed in Escherichia coli Rosetta cells; outline: as §1
# [4] = target: Protein-arginine deiminase type-2 (Homo sapiens, UniProt Q9Y2J8); experiment: Binding affinity to human PAD2 expressed in HEK293T cells assessed as protein occupancy at 25 uM preincubated for 15 mins followed by ionomycin addition measured after 1 hr in presence of CaCl2 by RIBFA probe based SDS-PAGE analysis relative to control; type: cell-based
# Chain of Protein-arginine deiminase type-2 (Q9Y2J8 whole entry): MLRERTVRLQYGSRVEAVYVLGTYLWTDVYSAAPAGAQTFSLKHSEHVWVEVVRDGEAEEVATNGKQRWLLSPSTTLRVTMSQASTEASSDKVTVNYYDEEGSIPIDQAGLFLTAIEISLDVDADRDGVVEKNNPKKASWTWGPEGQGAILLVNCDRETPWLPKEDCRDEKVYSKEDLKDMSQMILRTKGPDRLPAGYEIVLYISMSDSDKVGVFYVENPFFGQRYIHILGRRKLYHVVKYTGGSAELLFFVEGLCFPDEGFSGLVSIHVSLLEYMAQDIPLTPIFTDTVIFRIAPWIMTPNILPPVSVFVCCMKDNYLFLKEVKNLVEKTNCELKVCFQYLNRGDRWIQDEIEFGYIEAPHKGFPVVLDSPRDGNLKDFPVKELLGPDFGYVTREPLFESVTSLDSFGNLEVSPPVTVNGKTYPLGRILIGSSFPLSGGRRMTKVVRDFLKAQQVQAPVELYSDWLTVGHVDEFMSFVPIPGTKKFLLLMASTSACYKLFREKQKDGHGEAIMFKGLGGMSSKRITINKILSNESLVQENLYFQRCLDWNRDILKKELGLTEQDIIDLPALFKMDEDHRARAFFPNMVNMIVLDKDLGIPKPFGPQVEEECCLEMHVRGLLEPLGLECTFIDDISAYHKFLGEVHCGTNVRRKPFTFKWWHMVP
# Outline: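 Adherent HEK293T/PAD2 cells at 80–90% confluence in HBS with 2 mM CaCl₂ at 37 °C. Inhibitor (in DMSO) added for 15 min, then ionomycin (0.5 μM final) for 1 h. Cells washed and lysed in 1% Triton X-100. Lysate (2 μg/μL) labelled with RIBFA probe (2 μM) plus 2 mM CaCl₂ for 1 h at 37 °C. Gel resolved and fluorescence scanned (~546/579 nm). PAD2 occupancy expressed relative to DMSO control.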
# Homo sapiens [5] = species on record: Homo sapiens; experiment: Selectivity ratio of Kinact/Ki for recombinant human PAD2 expressed in Escherichia coli BL21(DE3)pLysS to Kinact/Ki for recombinant His6-tagged PAD3 (unknown origin); outline: as §1
# Homo sapiens [6] = species on record: Homo sapiens; experiment: Selectivity ratio of Kinact/Ki for recombinant full length N-terminal GST-tagged human PAD4 expressed in Escherichia coli Rosetta to Kinact/Ki for recombinant His6-tagged PAD3 (unknown origin); outline: as §1
# Homo sapiens [7] = species on record: Homo sapiens; experiment: Selectivity ratio of Kinact/Ki for recombinant His6-tagged PAD1 (unknown origin) to Kinact/Ki for recombinant His6-tagged PAD3 (unknown origin); outline: as §1
Activity [4] [%],Selectivity ratio (Homo sapiens [5]),Selectivity ratio (Homo sapiens [6]),Selectivity ratio (Homo sapiens [7]),Compound,Selectivity ratio (Homo sapiens [1]),Selectivity ratio (Homo sapiens [2]),Selectivity ratio (Homo sapiens [3])
–,–,–,–,COc1cccc2c1nc([C@H](CCCNC(=N)CCl)NC(=O)c1cccc3c1C(=O)N(C(C)C)C3)n2C,4.1,1.2,3.5
–,–,–,–,CCN1Cc2cccc(C(=O)N[C@@H](CCCNC(=N)CCl)c3nc4cc(OC)ccc4n3CC)c2C1=O,27,8.4,21
–,–,–,–,Cn1c([C@H](CCCNC(=N)CF)NC(=O)c2ccccc2C(=O)O)nc2ccccc21,15,1.3,40
–,–,–,–,COc1cccc2c1nc([C@H](CCCNC(=N)CCl)NC(=O)c1cccc3c1C(=O)N(C1CC1)C3)n2C,6.7,1.1,4.7
–,–,–,–,CCN1Cc2cccc(C(=O)N[C@@H](CCCNC(=N)CF)c3nc4cc(OC)ccc4n3CC)c2C1=O,70,2.7,28
–,–,–,–,CCOc1cccc2c1nc([C@H](CCCNC(=N)CCl)NC(=O)c1cccc3c1C(=O)N(CC)C3)n2C,43,5.5,12
–,–,–,–,CCOc1cccc2c1nc([C@H](CCCNC(=N)CCl)NC(=O)c1cccc3c1C(=O)NC3)n2C,30,2.7,24
< 37,77,3.8,38,COc1cccc2c1nc([C@H](CCCNC(=N)CF)NC(=O)c1cccc3c1C(=O)N(C1CC1)C3)n2C,–,–,–
–,19,1.2,21,CCN1Cc2cccc(C(=O)N[C@@H](CCCNC(=N)CCl)c3nc4ccccc4n3C)c2C1=O,–,–,–
–,–,–,–,CCn1c([C@H](CCCNC(=N)CCl)NC(=O)c2cccc3c2C(=O)NC3)nc2cc(OC)ccc21,16,4.4,21
–,–,–,–,CCN1Cc2cccc(C(=O)N[C@@H](CCCNC(=N)CF)c3nc4c(OC)cccc4n3CC)c2C1=O,40,2,28
–,–,–,–,CCN1Cc2cccc(C(=O)N[C@@H](CCCNC(=N)CCl)c3nc4ccccc4n3CC)c2C1=O,14,2.1,18
–,–,–,–,CC(C)n1c([C@H](CCCNC(=N)CCl)NC(=O)c2ccccc2C(=O)O)nc2ccccc21,38,3.8,68
–,–,–,–,Cn1c([C@H](CCCNC(=N)CCl)NC(=O)c2cccc3c2C(=O)NC3)nc2ccccc21,3.1,2,61
–,–,–,–,COc1ccc2c(c1)nc([C@H](CCCNC(=N)CCl)NC(=O)c1cccc3c1C(=O)NC3)n2C,10,2.4,25
–,125,3.8,47,CCN1Cc2cccc(C(=O)N[C@@H](CCCNC(=N)CF)c3nc4cc(OC)ccc4n3C)c2C1=O,–,–,–
–,1.9,1,4.3,Cn1c([C@H](CCCNC(=N)CCl)NC(=O)c2ccccc2C(=O)O)nc2ccccc21,–,–,–
–,–,–,–,CC(C)n1c([C@H](CCCNC(=N)CCl)NC(=O)c2cccc3c2C(=O)NC3)nc2ccccc21,8,3.2,27
–,–,–,–,CCN1Cc2cccc(C(=O)N[C@@H](CCCNC(=N)CCl)c3nc4cc(OC)ccc4n3C)c2C1=O,32,9.3,37
–,5.4 to 114,3.5,13,COc1ccc2[nH]c([C@H](CCCNC(=N)CF)NC(=O)c3cccc4c3C(=O)NC4)nc2c1,95,–,–
–,–,–,–,CCn1c([C@H](CCCNC(=N)CCl)NC(=O)c2cccc3c2C(=O)NC3)nc2c(OC)cccc21,19,2.9,50
< 37,58,2.6,32,COc1cccc2c1nc([C@H](CCCNC(=N)CF)NC(=O)c1cccc3c1C(=O)N(C(C)C)C3)n2C,–,–,–
–,2.3,2.1,6.5,N=C(CCl)NCCC[C@H](NC(=O)c1cccc2c1C(=O)NC2)c1nc2ccccc2[nH]1,–,–,–
–,3.5 to 114,2.2,7.3,COc1ccc2[nH]c([C@H](CCCNC(=N)CCl)NC(=O)c3cccc4c3C(=O)NC4)nc2c1,95,–,–

Activity [4] [%],Selectivity ratio (Homo sapiens [5]),Selectivity ratio (Homo sapiens [6]),Selectivity ratio (Homo sapiens [7]),Compound,Selectivity ratio (Homo sapiens [1]),Selectivity ratio (Homo sapiens [2]),Selectivity ratio (Homo sapiens [3])
–,–,–,–,COc1cccc2[nH]c([C@H](CCCNC(=N)CF)NC(=O)c3cccc4c3C(=O)NC4)nc12,8,3.8,42
–,–,–,–,CCN1Cc2cccc(C(=O)N[C@@H](CCCNC(=N)CF)c3nc4ccccc4n3C(C)C)c2C1=O,22,3.4,10
–,–,–,–,CCN1Cc2cccc(C(=O)N[C@@H](CCCNC(=N)CCl)c3nc4ccccc4n3C(C)C)c2C1=O,6.8,2,11
–,1.5,1.4,4.3,CCN1Cc2cccc(C(=O)N[C@@H](CCCNC(=N)CCl)c3nc4ccccc4[nH]3)c2C1=O,–,–,–
–,8.9,1,25,Cn1c([C@H](CCCNC(=N)CF)NC(=O)c2cccc3c2C(=O)NC3)nc2ccccc21,–,–,–
–,18,–,–,CCn1c([C@H](CCCNC(=N)CF)NC(=O)c2ccccc2C(=O)O)nc2ccccc21,31,1.7,39
–,3.3,10,24,N=C(CF)NCCC[C@H](NC(=O)c1cccc2c1C(=O)NC2)c1nc2ccccc2[nH]1,–,–,–
–,–,–,–,CCN1Cc2cccc(C(=O)N[C@@H](CCCNC(=N)CF)c3nc4ccccc4n3C)c2C1=O,11,1.9,6.1
–,–,–,–,CCN1Cc2cccc(C(=O)N[C@@H](CCCNC(=N)CF)c3nc4cc(OC)ccc4[nH]3)c2C1=O,6.3,3.6,4.4
–,–,–,–,CCN1Cc2cccc(C(=O)N[C@@H](CCCNC(=N)CCl)c3nc4cc(OC)ccc4[nH]3)c2C1=O,9.1,4.1,7.8
–,–,–,–,CCn1c([C@H](CCCNC(=N)CF)NC(=O)c2cccc3c2C(=O)NC3)nc2cc(OC)ccc21,50,2.5,24
–,–,–,–,CC(C)n1c([C@H](CCCNC(=N)CF)NC(=O)c2ccccc2C(=O)O)nc2ccccc21,54,4.4,49
–,3.9,1.3,3.9,COc1cccc2c1nc([C@H](CCCNC(=N)CCl)NC(=O)c1cccc3c1C(=O)NC3)n2C,–,–,–
–,–,–,–,COc1cccc2c1nc([C@H](CCCNC(=N)CCl)NC(=O)c1cccc3c1C(=O)N(C)C3)n2C,11,2.2,6.8
–,–,–,–,CCOc1cccc2c1nc([C@H](CCCNC(=N)CF)NC(=O)c1cccc3c1C(=O)N(CC)C3)n2C,26,1,8.9
–,5,1.3,3.9,CCN1Cc2cccc(C(=O)N[C@@H](CCCNC(=N)CCl)c3nc4c(OC)cccc4n3C)c2C1=O,–,–,–
–,–,–,–,CCn1c([C@H](CCCNC(=N)CCl)NC(=O)c2cccc3c2C(=O)NC3)nc2ccccc21,4.8,1.8,10
–,–,–,–,CCN1Cc2cccc(C(=O)N[C@@H](CCCNC(=N)CCl)c3nc4c(OC)cccc4[nH]3)c2C1=O,2.3,1,5
–,–,–,–,CCN1Cc2cccc(C(=O)N[C@@H](CCCNC(=N)CF)c3nc4c(OC)cccc4[nH]3)c2C1=O,32,12,107
–,20,2.4,12,CC(C)n1c([C@H](CCCNC(=N)CF)NC(=O)c2cccc3c2C(=O)NC3)nc2ccccc21,–,–,–
–,1.6,1.2,4.3,CCn1c([C@H](CCCNC(=N)CCl)NC(=O)c2ccccc2C(=O)O)nc2ccccc21,–,–,–
–,–,–,–,CCN1Cc2cccc(C(=O)N[C@@H](CCCNC(=N)CCl)c3nc4c(OC)cccc4n3CC)c2C1=O,27,3.4,31
–,–,–,–,COc1cccc2[nH]c([C@H](CCCNC(=N)CCl)NC(=O)c3cccc4c3C(=O)NC4)nc12,11,6.9,30
